For orientation: CC50 means the concentration that lowers cell viability or growth by half.

Calls of active or inactive are those of the source. No cut-off for these calls is given here.

Results on 10 molecules are retold here after ChEMBL document CHEMBL4196178, “Structure-Based Drug Design of Potent Pyrazole Derivatives against Rhinovirus Replication” (J Med Chem, 2018).

Data set [1] is described as follows: Cytotoxicity against human HeLa Rh cells assessed as reduction in cell viability after 3 days by MTS assay. Format: cell-based. (Tetrazolium dyes change colour on reduction, which living cells bring about.)
Data set [2] can be described thus: Selectivity index, ratio of CC50 for human HeLa Rh cells to EC50 for Rhinovirus B14 capsid infected in human HeLa Rh cells. Format: toxicity, cell-based. The note with it: read-out: Ratio CC50/EC50. The method in brief:
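SI = CC₅₀/EC₅₀ for RV-B14 in HeLa Rh cells, both from the same 3-day 35 °C MTS CPE assay. CC₅₀ was obtained by light-microscope scoring of compound-treated uninfected cells, and EC₅₀ from MTS dose-response. Both values were derived by logarithmic interpolation and reported as median ± median absolute deviation.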

Data set [3] addresses T1, VP1 capsid protein (Human rhinovirus sp.) (UniProt Q7T664).
T1 sequence (whole entry): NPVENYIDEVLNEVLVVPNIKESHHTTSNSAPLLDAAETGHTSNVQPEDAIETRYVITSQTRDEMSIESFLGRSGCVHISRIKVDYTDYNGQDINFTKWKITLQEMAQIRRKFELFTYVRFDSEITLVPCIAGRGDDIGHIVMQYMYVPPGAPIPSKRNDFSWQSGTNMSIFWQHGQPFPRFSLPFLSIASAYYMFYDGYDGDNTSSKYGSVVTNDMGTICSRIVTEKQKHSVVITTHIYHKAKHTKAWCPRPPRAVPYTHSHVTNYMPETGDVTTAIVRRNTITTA
Description: Inhibition of Rhinovirus B14 capsid infected in human HeLa Rh cells assessed as reduction in viral replication at 1 uM administered 2 hrs before infection measured after 8 hrs post infection by RT-qPCR analysis. The data set is classed as cell-based. Put shortly:
(§1)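 HeLa Rh cells adhered overnight, then given 1 µM compound 2 h before, at, or 2, 4 or 6 h after RV-B14 infection. Untreated infected cells served as controls. Cells lysed at 8 h post-infection, DNases heat-inactivated at 75 °C for 15 min. Intracellular viral RNA measured by SYBR one-step qRT-PCR against a gBlock standard series, reported as genome equivalents per sample.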
(Quantitative PCR measures a nucleic acid by following its amplification.)

Data set [4] concerns rhinovirus B14. In words: Antiviral activity against Rhinovirus B14 infected in human HeLa Rh cells assessed as reduction in viral replication at 1 uM administered at the time of infection measured after 8 hrs post infection by RT-qPCR analysis. The data set is classed as functional, organism-based. The method in brief:
as §1

Data set [5] relates to rhinovirus B14. Description: Antiviral activity against Rhinovirus B14 infected in human HeLa Rh cells assessed as reduction in viral replication at 1 uM administered at >= 2 hrs post infection measured after 8 hrs post infection by RT-qPCR analysis. Format: functional, organism-based. Put shortly:
as §1

In data set [6] the test system is CHO-K1. Description: Genotoxicity in CHOK1 cells assessed as increase in micronucleated cell rates at 1 to 100 uM after 3 hrs in presence of Sprague-Dawley rat S9 fraction and cytokinesis blocking agent cytochalasin B by Giemsa-staining based assay. The data set is classed as toxicity, Cricetulus griseus. The following applies: chinese hamster, s9, 3 h. Put shortly: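 CHO-K1 cells were seeded at 100,000 cells/ml and pre-incubated 24 h. S9 mix from Aroclor 1254-treated male Sprague-Dawley rat liver (1% S9, 0.5 mM G6P, 0.4 mM NADP) was added at 10%, and compound (1–100 μM) was given in duplicate for 3 h at 37 °C. Controls were medium, 1% DMSO and benzo-a-pyrene 5 µg/ml. Cells then had 21 h in 3 µg/ml cytochalasin B and Giemsa staining. Micronuclei were counted in 1000 binucleated cells per well at doses with CI% decrease <55 ± 5%, and compared by χ² test.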

The test system of data set [7] is CHO-K1. Description: Genotoxicity in CHOK1 cells assessed as increase in micronucleated cell rates at 1 to 100 uM after 3 hrs in absence of Sprague-Dawley rat S9 fraction and presence of cytokinesis blocking agent cytochalasin B by Giemsa-staining based assay. The note with it: chinese hamster, cho-k1, 3 h. Format: toxicity, Cricetulus griseus. Put shortly: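 CHO-K1 cells were seeded at 100,000 cells/ml and pre-incubated 24 h, then exposed in duplicate to compound (1–100 μM) for 3 h at 37 °C without S9. Controls were medium, 1% DMSO and mitomycin C 0.6 µg/ml. Cells then had 21 h in 3 µg/ml cytochalasin B, followed by methanol fixation and 10% Giemsa. Micronuclei were counted in 1000 binucleated cells per well, restricted to doses with CI% decrease <55 ± 5%, and compared by χ² test.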

For data set [8], the target named is T1, VP1 capsid protein (Human rhinovirus sp.). Description: Inhibition of Rhinovirus B14 capsid infected in human HeLa Rh cells assessed as number of wells with full cytopathic effect at 4 times EC50 concentration after 1st passage measured after 3 days by MTS assay relative to control. The data set is classed as cell-based. Details: scale not given: the % may be the effect or the level left. The method in brief:
(§2)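 Confluent HeLa cells were infected with wild-type RV-B14 with compound present at 1x, 2x or 4x in vitro EC₅₀, n=4 wells. Supernatant was diluted 1:10 onto fresh HeLa cells with compound, for four passages. Value is percentage of wells with full CPE.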

Data set [9] has the same target. In words: Inhibition of Rhinovirus B14 capsid infected in human HeLa Rh cells assessed as number of wells with full cytopathic effect at 2 times EC50 concentration after 1st passage measured after 3 days by MTS assay relative to control. Also noted: scale not given: the % may be the effect or the level left. The data set is classed as cell-based. The method in brief:
as §2

Data set [10] has the same target. In words: Inhibition of Rhinovirus B14 capsid infected in human HeLa Rh cells assessed as number of wells with full cytopathic effect at EC50 concentration after 1st passage measured after 3 days by MTS assay relative to control. Also noted: scale not given: the % may be the effect or the level left. The data set is classed as cell-based. The method in brief:
as §2
A general note: Damage to the host cells serves as the signal in cytopathic effect assays.

Data set [11] concerns rhinovirus B14. Description: Inhibition of Rhinovirus B14 capsid infected in human HeLa Rh cells assessed as number of wells with full cytopathic effect at 4 times EC50 concentration after 2nd passage measured after 3 days by MTS assay relative to control. Details: scale not given: the % may be the effect or the level left. The data set is classed as functional. The method in brief:
as §2

For data set [12], the target named is T1, VP1 capsid protein (Human rhinovirus sp.). Description: Inhibition of Rhinovirus B14 capsid infected in human HeLa Rh cells assessed as number of wells with full cytopathic effect at 2 times EC50 concentration after 2nd passage measured after 3 days by MTS assay relative to control. Also noted: scale not given: the % may be the effect or the level left. The data set is classed as cell-based. The method in brief: as §2

Data set [13] has the same target. In words: Inhibition of Rhinovirus B14 capsid infected in human HeLa Rh cells assessed as number of wells with full cytopathic effect at EC50 concentration after 2nd passage measured after 3 days by MTS assay relative to control. The data set is classed as cell-based. Also noted: scale not given: the % may be the effect or the level left. Put shortly:
as §2

Data set [14] shares this target. In words: Inhibition of Rhinovirus B14 capsid infected in human HeLa Rh cells assessed as number of wells with full cytopathic effect at 4 times EC50 concentration after 3rd passage measured after 3 days by MTS assay relative to control. The data set is classed as cell-based. Details: scale not given: the % may be the effect or the level left. The method in brief: as §2

Data set [15] shares this target. Description: Inhibition of Rhinovirus B14 capsid infected in human HeLa Rh cells assessed as number of wells with full cytopathic effect at 2 times EC50 concentration after 3rd passage measured after 3 days by MTS assay relative to control. Format: cell-based. Also noted: scale not given: the % may be the effect or the level left. The method in brief: as §2
The target is the same in data set [16]. In words: Inhibition of Rhinovirus B14 capsid infected in human HeLa Rh cells assessed as number of wells with full cytopathic effect at EC50 concentration after 3rd passage measured after 3 days by MTS assay relative to control. The data set is classed as cell-based. Also noted: scale not given: the % may be the effect or the level left. The method in brief:
as §2

The target is the same in data set [17]. In words: Inhibition of Rhinovirus B14 capsid infected in human HeLa Rh cells assessed as number of wells with full cytopathic effect at 4 times EC50 concentration after 4th passage measured after 3 days by MTS assay relative to control. Format: cell-based. Also noted: scale not given: the % may be the effect or the level left. Put shortly:
as §2

The target is the same in data set [18]. In words: Inhibition of Rhinovirus B14 capsid infected in human HeLa Rh cells assessed as number of wells with full cytopathic effect at 2 times EC50 concentration after 4th passage measured after 3 days by MTS assay relative to control. The data set is classed as cell-based. Also noted: scale not given: the % may be the effect or the level left. Put shortly:
as §2

Data set [19] has the same target. Description: Inhibition of Rhinovirus B14 capsid infected in human HeLa Rh cells assessed as number of wells with full cytopathic effect at EC50 concentration after 4th passage measured after 3 days by MTS assay relative to control. The data set is classed as cell-based. Also noted: scale not given: the % may be the effect or the level left. The method in brief:
as §2

Data set [20] has the same target. Description: Inhibition of capsid of VP1 A150V mutant harboring Rhinovirus B14 assessed as reduction of virus induced cytopathic effect at 4 times EC50 concentration after 4th passage measured after 3 days by MTS assay.
Data set [21] shares this target. In words: Inhibition of capsid of VP1 C199W mutant harboring Rhinovirus B14 assessed as reduction of virus induced cytopathic effect at 1 times EC50 concentration after 4th passage measured after 3 days by MTS assay.
The target is the same in data set [22]. Description: Inhibition of capsid of VP1 N105S mutant harboring Rhinovirus B14 assessed as reduction of virus induced cytopathic effect at 2 times EC50 concentration after 4th passage measured after 3 days by MTS assay.

With `O=[N+]([O-])c1cc(Br)ccc1CC(O)c1ccc(-c2ccncc2)cc1` (racemic), in data set [1], the half-maximal cytotoxic concentration (CC50) at 72 h is > 250 µM. Moreover, in [2], the selectivity ratio was > 424.
For the molecule `Cn1cc(-c2ccc(C[C@H](O)c3ccc(-n4cncn4)cc3)c([N+](=O)[O-])c2)cn1`, the CC50 at 72 h in data set [1] was > 342 µM. Further, the selectivity ratio in [2] is > 5700. Also, the inhibition result in [3] was “Active”. Besides, the outcome in the data set with rhinovirus B14 [4] was Active. Besides, the result in the data set with rhinovirus B14 [5] was inactive. The Activity result in the data set with CHO-K1 [6] and in the data set with CHO-K1 [7] was “Non-Toxic” each time.
Turning to `Cn1nc(C(F)(F)F)cc1-c1ccc(CC(O)c2ccc(-n3cncn3)cc2)c([N+](=O)[O-])c1` (racemic), the CC50 at 72 h in data set [1] is 21 µM.
In the case of `Cn1cc(-c2ccc(C[C@H](O)c3ccc(-n4cccn4)cc3)c([N+](=O)[O-])c2)cn1`, in [1], the half-maximal cytotoxic concentration (CC50) at 72 h is > 342 µM. The selectivity ratio in data set [2] was > 9770. Also, the inhibition result in data set [3] was “Active”. Moreover, the outcome with rhinovirus B14 [4] was Active. The outcome in the data set with rhinovirus B14 [5] was inactive. Also, the Activity entry in the data set with CHO-K1 [6] and in the data set with CHO-K1 [7] was “Non-Toxic” throughout.
Consider `O=[N+]([O-])c1cc(Cl)ccc1CC(O)c1ccc(-n2cccn2)cc1` (racemic), for which the 50% cytotoxic concentration (CC50) at 72 h in data set [1] is > 100 µM. Further, the selectivity ratio in [2] was > 781.
Turning to `Cc1cc(CCCOc2c(C)cc(-c3noc(C(F)(F)F)n3)cc2C)on1` [PLECONARIL], in data set [1], the CC50 at 72 h is > 131 µM. For the same molecule, the selectivity ratio in data set [2] is > 4040. In data set [3], the inhibition entry was “Active”. Besides, the outcome with rhinovirus B14 [4] was Active. In addition, the result with rhinovirus B14 [5] was inactive. Further, the Activity in data set [8] was 0%; in data set [9], 0%; in data set [10], 0%; in the data set with rhinovirus B14 [11], 0%; in data set [12] it was 0%; in data set [13], 100%. The Activity in [14] is 25%; in [15], 100%; in [16], 100%; in data set [17], 25%; in data set [18], 100%; in [19] it was 100%.
For `O=[N+]([O-])c1cc(-c2ccco2)ccc1CC(O)c1ccc(-c2ccncc2)cc1` (racemic), the CC50 at 72 h in [1] was > 86 µM. For the same molecule, in [2], the selectivity ratio is > 72.
On to `Cn1cc(-c2ccc(CC(O)c3ccc(-n4cncn4)cc3)c([N+](=O)[O-])c2)cn1` (racemic), for which, in data set [1], the CC50 at 72 h lay within 256 to 699 µM. Moreover, the selectivity ratio in data set [2] fell in the range of 1420 to 3880. The inhibition entry in data set [3], in data set [21] and in [22] was “Active” each time. In addition, the result with rhinovirus B14 [4] was Active. For the same molecule, the result with rhinovirus B14 [5] was inactive. The Activity turned out to be 0% in [8]; 0% in data set [9]; 0% in [10]; 0% with rhinovirus B14 [11]; 0% in data set [12]; 50% in data set [13]. The Activity came out at 0% in data set [14]; 25% in [15]; 75% in data set [16]; 0% in data set [17]; 50% in data set [18]; 100% in data set [19]. The inhibition entry in data set [20] was “inactive”.
As for `Cc1noc(C)c1-c1ccc(CC(O)c2ccc(-n3cncn3)cc2)c([N+](=O)[O-])c1` (racemic), the 50% cytotoxic concentration (CC50) at 72 h in data set [1] is > 256 µM.
Turning to `O=[N+]([O-])c1cc(Br)ccc1CC(O)c1ccc(-n2cccn2)cc1` (racemic), the cytotoxic concentration (CC50) at 72 h in [1] was found to be 22.5 µM. For the same molecule, the selectivity ratio in data set [2] stood at 90.
